Test results as given in paper PMC8745002 (European journal of immunology, 2021).

Columns and labels:
[1] = In vitro plasma stability assay, human plasma; format: in vitro ADME; conditions: 37 °C
In short: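 Compound in DMSO, diluted to a 0.1 mM working solution in DMSO:water (1:1, v/v). Mouse, rat or human plasma thawed and pre-warmed at 37 °C, then mixed 100:1 (plasma:working solution). Incubated at 37 °C, 5% CO2, shaking at 200 rpm. Half-life determined from this plasma incubation.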

[2] = In vitro plasma stability assay, mouse plasma; format: in vitro ADME; conditions: 37 °C, comparison in words
[3] = tested on: SRBC-vaccinated mice; test: SRBC vaccination mouse model, flow cytometry of splenic cells; format: in vivo, C57/BL6 mice; conditions: FX1 80 mg/kg once daily, 8-day course; spleen, day 11
In short: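 Male C57/BL6 mice, 8–12 weeks old, given 100 µL 10% SRBC i.p. on day 0. Compound dosed in 100 µL vehicle from day 3; vehicle controls matched. Spleens taken on day 11 and meshed through a 70 µm strainer. Cells spun 2000 rpm for 10 min, washed in PBS with 2% FBS. Two million mononuclear cells stained for surface and intracellular markers, analysed on a 4-laser LSRII.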

[4] = tested on: SRBC-vaccinated mice; test: SRBC-specific IgM and IgG1 detection in plasma by flow cytometry; format: in vivo, C57/BL6 mice; conditions: mice receiving FX1 (80 mg/kg once daily)
In short: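 Plasma taken on day 11 from SRBC-vaccinated (100 µL 10% i.p.) male C57/BL6 mice given compound or vehicle (100 µL) from day 3, diluted 1:5 in PBS. 5 µL incubated with 20 µL 2% SRBC for 5 min, then 20 min with fluorescent anti-mouse IgM or IgG1. Washed, fixed in 1% PFA, read by flow with isotype controls. MFI normalised to unvaccinated-mouse plasma, as fold change.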

[5] = tested on: SRBC-vaccinated mice; test: Mouse pan IgG and IgM ELISA; format: in vivo, C57/BL6 mice; conditions: 11 days after vaccination
In short: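 Male C57/BL6 mice, 8–12 weeks old, given 100 µL 10% SRBC i.p. on day 0. From 3 days later, 8-day course of test compound (100 µL vehicle, once or three times daily, 5 h apart) or vehicle on the same schedule. Plasma collected at CO2 euthanasia on day 11. Total IgG and IgM measured by commercial ELISA kit per manufacturer. Welch test.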

[6] = tested on: BCL6; conditions: cited from earlier work
[7] = cited from earlier work
[8] = tested on: rhesus macaque; conditions: FX1 treatment; cited from earlier work

- T1/2 in human plasma [1]: 3.29 h
- total titer of plasma pan IgG and IgM vs vehicle [5]: no difference
Structure (SMILES): O=C(O)CCN1C(=O)/C(=C2/C(=O)Nc3ccc(Cl)cc32)SC1=S [FX1]
- stability (T1/2) in mouse plasma [2]: significantly longer stability over AP-4-287 in mouse plasma
- GC B cells [3]: can lower GC B
- frequency of CD4+ Tfh within GCs [3]: did not reduce
- SRBC-specific IgM and IgG1 vs vehicle [4]: Lower
- affinity compared with natural ligand (SMRT) [6]: higher affinity than its natural ligand (SMRT)
- aqueous solubility [7]: poor aqueous solubility
- lymphoid hyperplasia [8]: reversal of lymphoid hyperplasia
